Reference: ChEMBL document CHEMBL4118152, “Discovery of Potent and Selective Periphery-Restricted Quinazoline Inhibitors of the Cyclic Nucleotide Phosphodiesterase PDE1” (J Med Chem, 2018)
pIC50: −log10 of the molar value. Values belong to the compound of their own block, whether it stands above or below them. The source made the active and inactive calls. The rule behind the calls is not given here.

Experiments:
[1] = molecular target: Dual specificity calcium/calmodulin-dependent 3',5'-cyclic nucleotide phosphodiesterase 1B (Homo sapiens, UniProt Q01064); test: Inhibition of full length recombinant human PDE1B1 using 3',5'-[3H]cAMP as substrate after 30 mins by scintillation proximity assay
Method in brief: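 Enzymes were human except PDE6A, which was bovine. Each was assayed with cAMP or cGMP substrate, as appropriate to the enzyme, at concentrations below 1/3 of Km. IC50 values are mean ± SEM from n = 3 or more.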

[2] = molecular target: Dual specificity calcium/calmodulin-dependent 3',5'-cyclic nucleotide phosphodiesterase 1A (Homo sapiens, UniProt P54750); test: Inhibition of full length recombinant human PDE1A using 3',5'-[3H]cAMP as substrate after 30 mins by scintillation proximity assay
Method in brief: (§1)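 Human recombinant enzymes; substrate held below 1/3 of Km. IC50 reported as mean ± SEM of at least 3 determinations.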

[3] = molecular target: T1, Dual specificity calcium/calmodulin-dependent 3',5'-cyclic nucleotide phosphodiesterase 1C (Homo sapiens, UniProt Q14123); test: Inhibition of full length recombinant human PDE1C using 3',5'-[3H]cAMP as substrate after 30 mins by scintillation proximity assay; method in brief: as §1
HEK293 = test: Inhibition of recombinant human PDE3 expressed in HEK293 cells using 3',5'-[3H]cAMP as substrate at 1 uM
Method in brief: (§2)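 Recombinant enzymes were assayed for hydrolysis of cAMP or cGMP, with substrate at 0.1 µM. The inhibitor was tested at 1.0 µM.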

[4] = molecular target: T2, cGMP-specific 3',5'-cyclic phosphodiesterase (Homo sapiens, UniProt O76074); test: Inhibition of PDE5A in soluble protein extracts of human myocardium assessed as Ca2+/calmodulin stimulated substrate hydrolysis using 3',5'-[3H]cAMP as substrate relative to control; conditions: concentration not given here
Method in brief: (§3)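 Soluble protein extracts from human left ventricle, test agent 1.0 µM, [3H]cAMP or [3H]cGMP substrate at 0.1 µM. Total activity was measured with CaCl2 plus exogenous calmodulin, and a parallel reaction was run with the Ca2+ chelator EGTA. Ca2+/calmodulin-dependent activity is total minus the EGTA activity; inhibition is given relative to control.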

[5] = molecular target: T2, cGMP-specific 3',5'-cyclic phosphodiesterase; test: Inhibition of recombinant human PDE5 expressed in HEK293 cells using 3',5'-[3H]cGMP as substrate at 1 uM
Method in brief: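 Recombinant enzymes were tested at 1.0 µM inhibitor with cAMP or cGMP substrate at 0.1 µM. Read-out is hydrolytic activity relative to control.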

[6] = molecular target: T3, cGMP-inhibited 3',5'-cyclic phosphodiesterase 3A (Homo sapiens, UniProt Q14432); test: Inhibition of PDE3A in soluble protein extracts of human myocardium assessed as Ca2+/calmodulin stimulated substrate hydrolysis using 3',5'-[3H]cGMP as substrate relative to control; conditions: concentration not given here; method in brief: as §3
[7] = molecular target: T3, cGMP-inhibited 3',5'-cyclic phosphodiesterase 3A; test: Inhibition of PDE3A in soluble protein extracts of human myocardium assessed as Ca2+/calmodulin stimulated substrate hydrolysis using 3',5'-[3H]cAMP as substrate relative to control; conditions: concentration not given here; method in brief: as §3
[8] = molecular target: T3, cGMP-inhibited 3',5'-cyclic phosphodiesterase 3A; test: Inhibition of PDE3A in soluble protein extracts of human myocardium using 3',5'-[3H]cGMP as substrate at 1 uM relative to control
[9] = molecular target: T3, cGMP-inhibited 3',5'-cyclic phosphodiesterase 3A; test: Inhibition of PDE3A in soluble protein extracts of human myocardium using 3',5'-[3H]cAMP as substrate at 1 uM relative to control
[10] = molecular target: T2, cGMP-specific 3',5'-cyclic phosphodiesterase; test: Inhibition of recombinant human PDE5A expressed in HEK293 cells using 3',5'-[3H]cGMP as substrate; method in brief: as §2
[11] = molecular target: T3, cGMP-inhibited 3',5'-cyclic phosphodiesterase 3A; test: Inhibition of recombinant human PDE3A expressed in HEK293 cells using 3',5'-[3H]cGMP as substrate; method in brief: as §2
[12] = molecular target: T1, Dual specificity calcium/calmodulin-dependent 3',5'-cyclic nucleotide phosphodiesterase 1C; test: Inhibition of recombinant C-terminal FLAG tagged human PDE1C expressed in HEK293 cells using 3',5'-[3H]cGMP as substrate
[13] = molecular target: T1, Dual specificity calcium/calmodulin-dependent 3',5'-cyclic nucleotide phosphodiesterase 1C; test: Inhibition of recombinant C-terminal FLAG tagged human PDE1C expressed in HEK293 cells using 3',5'-[3H]cAMP as substrate
[14] = molecular target: T3, cGMP-inhibited 3',5'-cyclic phosphodiesterase 3A; test: Inhibition of recombinant human PDE3A expressed in HEK293 cells using 3',5'-[3H]cAMP as substrate; method in brief: as §2
[15] = molecular target: T2, cGMP-specific 3',5'-cyclic phosphodiesterase; test: Inhibition of PDE5A in soluble protein extracts of human myocardium using 3',5'-[3H]cGMP as substrate at 1 uM relative to control
[16] = molecular target: T2, cGMP-specific 3',5'-cyclic phosphodiesterase; test: Inhibition of PDE5A in soluble protein extracts of human myocardium using 3',5'-[3H]cAMP as substrate at 1 uM relative to control
[17] = molecular target: T2, cGMP-specific 3',5'-cyclic phosphodiesterase; test: Inhibition of PDE5A in soluble protein extracts of human myocardium assessed as Ca2+/calmodulin stimulated substrate hydrolysis using 3',5'-[3H]cGMP as substrate relative to control; conditions: concentration not given here; method in brief: as §3

Dual specificity calcium/calmodulin-dependent 3',5'-cyclic nucleotide phosphodiesterase 1B, sequence (Q01064 whole entry): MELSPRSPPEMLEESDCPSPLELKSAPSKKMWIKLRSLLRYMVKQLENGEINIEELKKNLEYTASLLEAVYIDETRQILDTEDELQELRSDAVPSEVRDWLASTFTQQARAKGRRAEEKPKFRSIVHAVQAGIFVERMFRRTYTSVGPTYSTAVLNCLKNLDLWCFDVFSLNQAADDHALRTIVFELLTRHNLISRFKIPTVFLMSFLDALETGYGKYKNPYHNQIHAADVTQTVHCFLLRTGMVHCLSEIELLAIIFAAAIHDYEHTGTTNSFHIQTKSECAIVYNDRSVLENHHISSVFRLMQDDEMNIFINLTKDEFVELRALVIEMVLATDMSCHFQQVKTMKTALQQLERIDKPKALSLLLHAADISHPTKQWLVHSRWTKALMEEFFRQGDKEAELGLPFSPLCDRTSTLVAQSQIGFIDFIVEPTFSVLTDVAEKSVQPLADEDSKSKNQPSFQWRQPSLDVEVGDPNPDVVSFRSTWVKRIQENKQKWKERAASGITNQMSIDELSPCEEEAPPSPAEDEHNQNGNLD
T1 sequence (Q14123 whole entry): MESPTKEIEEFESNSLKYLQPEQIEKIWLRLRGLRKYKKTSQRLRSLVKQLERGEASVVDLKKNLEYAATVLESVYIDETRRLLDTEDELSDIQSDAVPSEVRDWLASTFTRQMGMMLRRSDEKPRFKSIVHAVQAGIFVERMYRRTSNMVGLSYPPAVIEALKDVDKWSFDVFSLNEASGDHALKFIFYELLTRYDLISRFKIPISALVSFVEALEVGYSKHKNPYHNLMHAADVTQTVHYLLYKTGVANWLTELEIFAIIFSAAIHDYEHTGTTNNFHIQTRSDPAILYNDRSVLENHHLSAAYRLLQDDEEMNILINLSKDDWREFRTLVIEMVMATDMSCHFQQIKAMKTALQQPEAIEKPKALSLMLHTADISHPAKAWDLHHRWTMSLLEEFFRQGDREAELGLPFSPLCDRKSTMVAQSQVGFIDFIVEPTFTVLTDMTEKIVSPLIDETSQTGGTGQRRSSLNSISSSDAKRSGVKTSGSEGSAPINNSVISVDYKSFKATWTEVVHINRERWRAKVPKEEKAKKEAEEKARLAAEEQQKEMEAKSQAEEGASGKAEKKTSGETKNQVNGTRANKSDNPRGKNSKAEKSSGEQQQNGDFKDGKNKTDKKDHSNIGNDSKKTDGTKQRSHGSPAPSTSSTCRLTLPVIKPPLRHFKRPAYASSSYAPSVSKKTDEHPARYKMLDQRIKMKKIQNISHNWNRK
T3 sequence (Q14432 whole entry): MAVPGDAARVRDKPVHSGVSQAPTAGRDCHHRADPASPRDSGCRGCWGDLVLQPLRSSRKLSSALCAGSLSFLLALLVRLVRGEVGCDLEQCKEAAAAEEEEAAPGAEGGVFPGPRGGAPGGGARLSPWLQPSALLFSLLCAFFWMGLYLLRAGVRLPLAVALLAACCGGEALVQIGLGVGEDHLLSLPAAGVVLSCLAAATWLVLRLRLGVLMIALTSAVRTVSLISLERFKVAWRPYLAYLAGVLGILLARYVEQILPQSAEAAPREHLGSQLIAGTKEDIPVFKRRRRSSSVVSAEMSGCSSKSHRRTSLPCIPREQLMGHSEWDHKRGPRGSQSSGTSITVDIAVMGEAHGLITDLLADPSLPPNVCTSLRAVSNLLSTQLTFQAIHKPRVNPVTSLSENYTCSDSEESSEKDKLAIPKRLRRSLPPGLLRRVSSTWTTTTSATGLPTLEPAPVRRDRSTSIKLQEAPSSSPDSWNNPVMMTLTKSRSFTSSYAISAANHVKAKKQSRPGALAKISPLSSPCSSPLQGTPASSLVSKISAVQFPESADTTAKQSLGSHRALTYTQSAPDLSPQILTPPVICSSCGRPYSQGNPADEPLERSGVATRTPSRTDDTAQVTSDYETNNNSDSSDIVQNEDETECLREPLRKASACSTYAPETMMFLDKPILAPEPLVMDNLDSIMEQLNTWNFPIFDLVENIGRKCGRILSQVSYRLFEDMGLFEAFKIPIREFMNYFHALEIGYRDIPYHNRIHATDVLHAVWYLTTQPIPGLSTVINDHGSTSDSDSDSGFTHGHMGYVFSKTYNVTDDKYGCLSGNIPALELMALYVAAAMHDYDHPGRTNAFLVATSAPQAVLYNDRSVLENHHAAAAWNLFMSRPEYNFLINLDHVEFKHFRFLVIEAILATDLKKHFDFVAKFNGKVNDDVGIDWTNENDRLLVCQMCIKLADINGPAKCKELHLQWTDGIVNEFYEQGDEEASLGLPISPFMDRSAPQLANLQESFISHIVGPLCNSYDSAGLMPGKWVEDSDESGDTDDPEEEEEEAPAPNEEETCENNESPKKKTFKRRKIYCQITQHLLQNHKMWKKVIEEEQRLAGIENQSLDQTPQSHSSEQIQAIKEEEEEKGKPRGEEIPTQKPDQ
Dual specificity calcium/calmodulin-dependent 3',5'-cyclic nucleotide phosphodiesterase 1A, sequence (P54750 whole entry): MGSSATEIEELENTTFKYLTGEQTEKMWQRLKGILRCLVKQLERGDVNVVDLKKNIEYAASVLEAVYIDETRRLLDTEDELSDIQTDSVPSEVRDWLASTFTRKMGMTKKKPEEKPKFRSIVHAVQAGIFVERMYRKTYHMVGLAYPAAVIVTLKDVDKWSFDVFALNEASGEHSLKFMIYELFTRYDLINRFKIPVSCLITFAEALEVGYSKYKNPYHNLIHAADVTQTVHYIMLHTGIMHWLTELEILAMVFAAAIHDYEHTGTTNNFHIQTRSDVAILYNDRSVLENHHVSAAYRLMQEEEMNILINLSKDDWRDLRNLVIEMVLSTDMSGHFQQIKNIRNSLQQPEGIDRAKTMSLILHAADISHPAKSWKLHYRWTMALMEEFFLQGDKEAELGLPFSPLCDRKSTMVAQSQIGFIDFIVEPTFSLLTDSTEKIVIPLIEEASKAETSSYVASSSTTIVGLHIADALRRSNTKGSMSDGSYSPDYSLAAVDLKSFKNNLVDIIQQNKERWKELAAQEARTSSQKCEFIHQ

SMILES: COc1cc2ncnc(NC(C)Cc3cc(C)n[nH]3)c2cc1OC (racemic)
pIC50 [1]: 7.28

SMILES: COc1ccc2c(N[C@H](C)Cc3cc(C)[nH]n3)ncnc2c1OC
pIC50 [2]: 6.11
pIC50 [1]: 6.22
pIC50 [3]: 6.24

SMILES: COc1ccc2c(NC(C)Cc3cc(C)[nH]n3)ncnc2c1OC (racemic)
pIC50 [2]: 6.93
inhibition (HEK293): Active
inhibition [4]: 90%
inhibition [5]: Active
pIC50 [1]: 7.68
inhibition [6]: 90%
inhibition [7]: 90%
inhibition [8]: 80%
inhibition [9]: 76%
pIC50 [10]: 4.52
pIC50 [11]: 3.43
pIC50 [3]: 7.08
pIC50 [12]: 6.96
pIC50 [13]: 7.25
pIC50 [14]: 4.00
inhibition [15]: 80%
inhibition [16]: 76%
inhibition [17]: 90%

The remaining lines, values ahead:

pIC50 [1]: 7.46
SMILES: CCC(CC)Nc1ncnc2c(OC)c(OC)c(OC)cc12

pIC50 [1]: 8.35
SMILES: COc1ccc2c([C@H]3CCc4ccc(Cl)cc43)ncnc2c1OC

pIC50 [1]: 7.57
SMILES: COc1cc2c(NC(C)Cc3cc(C)n[nH]3)ncnc2c(OC)c1OC (racemic)
